ChEMBL document CHEMBL1129428 (J Med Chem, 1996)

What was measured:
Rattus norvegicus [1] = assay: Compound was tested for anticonvulsant activity after Oral Administration into Rats by using MES screen test after 0.25h,dose 15 mg/kg; No activity was demonstarted; assay type: functional, organism-based; design: dose 15 mg/kg
Summary of the method: (§1)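 Rats received the compound orally. […] Rats were tested in the MES screen at 0.25, 0.5, 1, 2 and 4 h. Each value is the number of rats protected out of 4. The test followed NINDS procedures.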

Rattus norvegicus [2] = assay: Compound was tested for anticonvulsant activity after Oral Administration into Rats by using MES screen test after 2h,dose 15 mg/kg; number of rats out of four which were protected; assay type: functional; summary of the method: as §1
Mus musculus [3] = assay: Anticonvulsant activity after intraperitoneal injection into mice by using MES screen test after 0.5 hr; assay type: functional
Rattus norvegicus [4] = assay: Compound was tested for anticonvulsant activity after Oral Administration into Rats by using MES screen test after 4h,dose 15 mg/kg; number of rats out of four which were protected; assay type: functional; summary of the method: as §1
Rattus norvegicus [5] = assay: Compound was tested for anticonvulsant activity after Oral Administration into Rats by using MES screen test after 0.5h,dose 15 mg/kg; No activity was demonstarted; assay type: functional, organism-based; design: dose 15 mg/kg; summary of the method: as §1
Rattus norvegicus [6] = assay: Compound was tested for anticonvulsant activity after Oral Administration into Rats by using MES screen test after 1h,dose 15 mg/kg; number of rats out of four which were protected; assay type: functional; summary of the method: as §1
Rattus norvegicus [7] = assay: Compound was tested for anticonvulsant activity after Oral Administration into Rats by using MES screen test after 0.25h,dose 12.5 mg/kg; number of rats out of four which were protected; assay type: functional; summary of the method: as §1
Mus musculus [8] = assay: Compound was tested for toxicity after intraperitoneal injection into mice by using toxicity screen test after 4 hr; assay type: organism-based; settings: in vivo, ip
Summary of the method: (§2)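 Mice injected intraperitoneally at 30, 100 and 300 mg/kg and examined 0.5 and 4 h afterwards. Each entry is the minimum dose giving activity (MES protection, scPTZ protection, or rotorod failure for neurotoxicity) in half or more of the mice. Activity is called absent if nothing occurs at 300 mg/kg.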

Mus musculus [9] = assay: Anticonvulsant activity after intraperitoneal injection into mice measured in a maximal electroshock scree (MES) screen; assay type: functional
[10] = Protection index = TD50/ED50 (scPTZ ); assay type: ADME; settings: read-out: PI
Summary of the method: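 Protection index calculated as TD50/ED50 from mouse intraperitoneal scPTZ ED50 and rotorod TD50 values, each taken at its own peak time.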

[11] = Compound was tested for toxicity after intraperitoneal injection into mice by using neurotoxicity screen test after 1 hr; assay type: organism-based; settings: mouse, in vivo, ip
Summary of the method: (§3)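 Quantitative intraperitoneal mouse testing in the MES, scPTZ or rotorod neurotoxicity screens at the peak time given for each compound (0.25–2 h). ED50 or TD50 reported in mg/kg with 95% CI and slope (SE).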

Mus musculus [12] = assay: Compound was tested for anticonvulsant activity after intraperitoneal injection into mice by using MES screen test after 1 hr; assay type: functional; settings: ip; summary of the method: as §3
[13] = Protection index = TD50/ED50 (MES); settings: mouse, in vivo; read-out: PI
Rattus norvegicus [14] = assay: Compound was tested for anticonvulsant activity after Oral Administration into Rats by using MES screen test after 2h,dose 12.5 mg/kg; number of rats out of four which were protected; assay type: functional; summary of the method: as §1
Rattus norvegicus [15] = assay: Compound was tested for anticonvulsant activity after Oral Administration into Rats by using MES screen test after 1h,dose 12.5 mg/kg; number of rats out of four which were protected; assay type: functional; summary of the method: as §1
Mus musculus [16] = assay: Compound was tested for anticonvulsant activity after intraperitoneal injection into mice by using scPTZ screen test after 0.5 hr; assay type: functional; settings: ip; summary of the method: as §2
Rattus norvegicus [17] = assay: Anticonvulsant activity after oral administration into rats; assay type: functional; design: concentration or dose not given beside the values
Rattus norvegicus [18] = assay: Compound was tested for anticonvulsant activity after Oral Administration into Rats by using MES screen test after 4h,dose 12.5 mg/kg; number of rats out of four which were protected; assay type: functional; summary of the method: as §1
Mus musculus [19] = assay: Anticonvulsant activity after intraperitoneal injection into mice by using scPTZ screen after 0.5 hr; assay type: functional
Mus musculus [20] = assay: Anticonvulsant activity after intraperitoneal injection into mice by using scPTZ screen test after 4 hr; assay type: functional
Mus musculus [21] = assay: Compound was tested for anticonvulsant activity after intraperitoneal injection into mice by using MES screen test after 1h,dose 12.50 mg/kg; assay type: functional; settings: ip
Rattus norvegicus [22] = assay: Compound was tested for anticonvulsant activity after Oral Administration into Rats by using MES screen test after 4h,dose 12.5 mg/kg; No activity was demonstarted; assay type: functional, organism-based; design: dose 12.5 mg/kg; summary of the method: as §1
Rattus norvegicus [23] = assay: Compound was tested for anticonvulsant activity after Oral Administration into Rats by using MES screen test after 0.5h,dose 12.5 mg/kg; No activity was demonstarted; assay type: functional, organism-based; design: dose 12.5 mg/kg; summary of the method: as §1
Rattus norvegicus [24] = assay: Compound was tested for anticonvulsant activity after Oral Administration into Rats by using MES screen test after 2h,dose 12.5 mg/kg; No activity was demonstarted; assay type: functional, organism-based; design: dose 12.5 mg/kg; summary of the method: as §1
[25] = Compound was tested for toxicity after intraperitoneal injection into mice by using neurotoxicity screen test after 2 hr; assay type: organism-based; settings: mouse, in vivo, ip; summary of the method: as §3
Rattus norvegicus [26] = assay: Compound was tested for anticonvulsant activity after Oral Administration into Rats by using MES screen test after 0.25h,dose 12.5 mg/kg; No activity was demonstarted; assay type: functional, organism-based; design: dose 12.5 mg/kg; summary of the method: as §1
Mus musculus [27] = assay: Compound was tested for anticonvulsant activity after intraperitoneal injection into mice by using scPTZ screen test after 2 hr; assay type: functional; settings: ip; summary of the method: as §3
Mus musculus [28] = assay: Compound was tested for anticonvulsant activity after intraperitoneal injection into mice by using MES screen test after 2 hr; assay type: functional; settings: ip; summary of the method: as §3
Mus musculus [29] = assay: Toxicity after intraperitoneal injection into mice by using toxicity screen test after 0.5 hr; assay type: organism-based; settings: in vivo, ip; summary of the method: as §2
Rattus norvegicus [30] = assay: Compound was tested for anticonvulsant activity after Oral Administration into rat by using MES screen test after 6 hr; assay type: functional
Summary of the method: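 Oral dosing in rats, maximal electroshock challenge, with ED50, 95% CI, slope and SE determined at the time listed for each compound (0.25 to 6 h range).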

Rattus norvegicus [31] = assay: Compound was tested for anticonvulsant activity after Oral Administration into rat by using MES screen test after 2 hr dose 12.5 mg/kg; assay type: functional
Mus musculus [32] = assay: Anticonvulsant activity after intraperitoneal injection into mice by using toxicity screen test after 0.5 hr; assay type: organism-based; settings: in vivo, ip
Rattus norvegicus [33] = assay: Compound was tested for anticonvulsant activity after Oral Administration into Rats by using MES screen test after 1h,dose 12.50 mg/kg; number of rats out of four which were protected; assay type: functional; settings: dose 12.5 mg/kg; summary of the method: as §1
Rattus norvegicus [34] = assay: Compound was tested for anticonvulsant activity after Oral Administration into Rats by using MES screen test after 0.5h,dose 12.50 mg/kg; number of rats out of four which were protected; assay type: functional; settings: dose 12.5 mg/kg; summary of the method: as §1
Rattus norvegicus [35] = assay: Compound was tested for anticonvulsant activity after Oral Administration into Rats by using MES screen test after 4h,dose 12.50 mg/kg; number of rats out of four which were protected; assay type: functional; settings: dose 12.5 mg/kg; summary of the method: as §1
Rattus norvegicus [36] = assay: Compound was tested for anticonvulsant activity after Oral Administration into Rats by using MES screen test after 0.25h,dose 12.50 mg/kg; number of rats out of four which were protected; assay type: functional; settings: dose 12.5 mg/kg; summary of the method: as §1
Rattus norvegicus [37] = assay: Compound was tested for anticonvulsant activity after Oral Administration into Rats by using MES screen test after 2h,dose 12.50 mg/kg; number of rats out of four which were protected; assay type: functional; settings: dose 12.5 mg/kg; summary of the method: as §1
[38] = Compound was tested for toxicity after oral administration in rat by using neurotoxicity screen test after 2 hr; assay type: organism-based; settings: in vivo
Summary of the method: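 Rat neurotoxicity after oral dosing, observed at 0.25, 0.5, 1, 2, 4, 6, 8 and 24 h (8 h omitted for one compound).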

Rattus norvegicus [39] = assay: Compound was tested for anticonvulsant activity after Oral Administration into rat by using MES screen test after 4 hr; assay type: functional
Summary of the method: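 Rats dosed orally, typically at 50 mg/kg first, then mostly 12.5 mg/kg (some compounds at 30 mg/kg), and tested by maximal electroshock. Four rats per compound, scored at 0.25, 0.5, 1, 2 and 4 h as the number of rats protected out of 4.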

| SMILES | Dose (Mus musculus [3]) [mg/kg] | Activity (Rattus norvegicus [7]) | Dose (Mus musculus [8]) [mg/kg] | Dose (Mus musculus [9]) [mg/kg] | TD50 at 1 h [11] [mg/kg] | selectivity ratio [13] | Activity (Rattus norvegicus [14]) | Activity (Rattus norvegicus [15]) | Activity (Rattus norvegicus [17]) | Activity (Rattus norvegicus [18]) | Dose (Mus musculus [19]) [mg/kg] | TD50 at 2 h [25] [mg/kg] | Activity (Rattus norvegicus [26]) | ED50 (Mus musculus [27]) [mg/kg] | ED50 (Mus musculus [28]) [mg/kg] | Dose (Mus musculus [29]) [mg/kg] | other results |
| --- | --- | --- | --- | --- | --- | --- | --- | --- | --- | --- | --- | --- | --- | --- | --- | --- | --- |
| CCC(C)(C)c1ccc(Oc2ccc(/C=N/NC(N)=O)cc2)cc1 | 300 |  |  |  |  |  |  |  |  |  |  |  |  |  |  |  | Activity (Rattus norvegicus [1]): No activity; Activity (Rattus norvegicus [2]): 3; Activity (Rattus norvegicus [4]): 4; Activity (Rattus norvegicus [5]): No activity; Activity (Rattus norvegicus [6]): 2 |
| C/C(=N/NC(N)=O)c1ccc(Sc2ccc(Br)cc2)cc1 | 100 | 1 | 300 | 30 | 43.2 | 11.3 | 4 | 4 | 3 | 4 | 300 |  |  |  |  |  | selectivity ratio [10]: 1.03; ED50 (Mus musculus [12]): 3.82 mg/kg; ED50 (Mus musculus [16]): 41.9 mg/kg |
| Cc1ccc(C)c(Oc2ccc(/C=N/NC(N)=O)cc2)c1 | 100 | 1 | 300 | 100 |  | 10.3 |  | 1 |  |  | 30 | 356 |  |  |  |  | Dose (Mus musculus [20]): 300 mg/kg; ED50 (Mus musculus [21]): 34.7 mg/kg; Activity (Rattus norvegicus [22]): No activity; Activity (Rattus norvegicus [23]): No activity; Activity (Rattus norvegicus [24]): No activity |
| CCc1ccc(Oc2ccc(/C=N/NC(N)=O)cc2)cc1 | 30 |  | 100 | 30 |  | 3.32 | 4 | 4 | 2 | 4 | 300 | 34 | No activity | > 100 | 10.3 | 300 | ED50 (Rattus norvegicus [30]): 6.48 mg/kg |
| NC(=O)N/N=C/c1ccc(Oc2cc(F)ccc2F)cc1 | 100 |  | 300 | 300 |  |  |  | 1 | 1 | 1 | 100 |  | No activity |  |  | 300 | ED50 (Rattus norvegicus [31]): 11.4 mg/kg |
| NC(=O)N/N=C/c1ccc(Oc2ccc(Cl)cc2F)cc1 | 30 |  | 30 | 30 | 36.3 |  |  |  |  |  |  |  |  | > 45 | 3.31 |  | Dose (Mus musculus [32]): 100 mg/kg; Activity (Rattus norvegicus [33]): 4; Activity (Rattus norvegicus [34]): 4; Activity (Rattus norvegicus [35]): 4; Activity (Rattus norvegicus [36]): 2; Activity (Rattus norvegicus [37]): 4; TD50 at 2 h [38]: > 90 mg/kg; ED50 (Rattus norvegicus [39]): 1.13 mg/kg |
